From ChEMBL document CHEMBL4311948, “Exploring the Natural Piericidins as Anti-Renal Cell Carcinoma Agents Targeting Peroxiredoxin 1” (J Med Chem, 2019)
Active and inactive are the calls of the source. The calls are words filed in the database; no cut-off is given here.

What was measured:
ACHN [1] = assay: Induction of apoptosis in human ACHN cells assessed as late apoptotic cells at 50 nM measured after 48 hrs by Annexin V-FITC/propidium iodide staining based flow cytometry (reference value: 0%); format: functional
OS-RC-2 = assay: Cytotoxicity against human OS-RC2 cells assessed as reduction in cell viability measured after 72 hrs by CCK8 assay; format: functional, cell-based; conditions: OS-RC-2, 72 h
Summary of the method: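 Cells were grown in 10% FBS medium: MEM for ACHN, RPMI1640 for OS-RC-2 and 786-O, DMEM for HK-2. They were seeded at 400–800 cells/well in 384-well plates and treated with a range of compound concentrations or solvent control, with sorafenib as positive control. After 72 h, CCK-8 absorbance was read at 450 nm in triplicate, and IC50 was taken from dose-response curves.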

ACHN [2] = assay: Down regulation of EGFR mRNA expression in human ACHN cells at 25 to 50 nM measured after 24 hrs by qRT-PCR analysis; format: functional, cell-based
ACHN [3] = assay: Up regulation of PRDX1 mRNA expression in human ACHN cells at 25 to 50 nM measured after 24 hrs by qRT-PCR analysis; format: functional, cell-based
[4] = target: T1, Peroxiredoxin-1 (Homo sapiens) (UniProt Q06830); assay: Activation of PRDX1 in human ACHN cells assessed as reduction in reactive oxygen species level at 25 to 50 nM measured after 24 hrs by Cell-rox reagent-based flow cytometry
T1 sequence (whole entry): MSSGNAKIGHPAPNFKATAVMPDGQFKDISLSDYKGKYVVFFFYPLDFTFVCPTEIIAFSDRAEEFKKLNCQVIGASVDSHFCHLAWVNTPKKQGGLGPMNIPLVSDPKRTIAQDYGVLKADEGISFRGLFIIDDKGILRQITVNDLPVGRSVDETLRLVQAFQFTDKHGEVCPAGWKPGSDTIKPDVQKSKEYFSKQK
Summary of the method: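 ACHN cells grown 24 h in MEM + 10% FBS, reseeded at 2 × 10^4 cells/well and exposed to 0, 25 or 50 nM for 24 h. Harvested cells loaded with CellROX oxidative stress reagent 5 μM, 30 min at 37 °C in the dark, then read by flow cytometry. shPRDX1 line: stable knockdown selected with puromycin (1 μg/mL) before dosing. Mean ± SD.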

ACHN [5] = assay: Antitumor activity against human ACHN cells xenografted in Balb/c nu/nu mouse assessed as tumor weight at 0.8 mg/kg, ip administered once daily for 21 days measured post-last dose by caliper method (reference value: 0.55 +/- 0.13 g); format: functional
Summary of the method: (§1)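 Male athymic Balb/c nu/nu mice, four weeks old, acclimatised 1 week. 10^7 ACHN cells in 0.2 mL PBS injected into the right flank. At about 150 mm3, mice randomised into PBS control or 0.8 mg/kg groups, dosed ip daily for three weeks. Tumours measured by caliper (volume = 0.5 × L × W²) with body weight recorded. Endpoint tumour weight, sections stained by H&E and TUNEL. Tissue lysed for immunoblot.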

ACHN [6] = assay: Induction of apoptosis in human ACHN cells assessed as necrotic cells at 50 nM measured after 24 hrs by Annexin V-FITC/propidium iodide staining based flow cytometry (reference value: 0%); format: functional
[7] = Toxicity in Balb/c nu/nu mouse xenografted with human ACHN cells assessed as effect on survival at 0.8 mg/kg, ip administered once daily for 21 days; format: organism-based; conditions: in vivo, 504 h; summary of the method: as §1
ACHN [8] = assay: Cytotoxicity against human ACHN cells harboring shPRDX1 gene assessed as reduction in cell viability measured after 72 hrs by CCK8 assay; format: functional, cell-based; conditions: Homo sapiens, ACHN, 72 h; read-out: IC50
Summary of the method: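 Transfectants were selected with puromycin (1 μg/mL), and knockdown was confirmed by immunoblot. Viability was read by CCK-8 after 72 h of compound exposure in 384-well plates at 400–800 cells/well in MEM with 10% FBS, and IC50 was taken from dose-response curves.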

ACHN [9] = assay: Down regulation of MET mRNA expression in human ACHN cells at 25 to 50 nM measured after 24 hrs by qRT-PCR analysis; format: functional, cell-based
ACHN [10] = assay: Antiproliferative activity against human ACHN cells assessed as inhibition of cell proliferation at 50 nM measured after 24 to 72 hrs by holographic microscopy; format: functional, cell-based
Summary of the method: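 2×10^5 ACHN cells plated per well and allowed to adhere 24 h. 50 nM then added. Label-free digital holographic microscopy (Holomonitor M4) automatically tracked cell movement, morphology and thickness over time.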

ACHN [11] = assay: Down regulation of LDHA mRNA expression in human ACHN cells at 25 to 50 nM measured after 24 hrs by qRT-PCR analysis; format: functional, cell-based

For `C/C=C(\C)[C@H](O)[C@H](C)/C=C(C)/C=C/C/C(C)=C/Cc1nc(OC)c(OC)c(O)c1C` [PIERICIDIN A], the Activity (ACHN [1]) was 7.4%, the IC50 (OS-RC-2) was 5.2 µM and the Activity (ACHN [2]) was “Active”. The Activity (ACHN [3]) was “Active”, the Activity [4] was “Active” and the Activity (ACHN [5]) was 0.28 g. For the same molecule, the Activity (ACHN [6]) was 15.9%, the Activity [7] was “Non-Toxic” and the IC50 (ACHN [8]) was 1.6 µM. For the same molecule, the Activity (ACHN [9]) was “Active”, the Activity (ACHN [10]) was “Active” and the Activity (ACHN [11]) was “Active”.
